This is an account of results in ChEMBL document CHEMBL4414561, “Cholinesterase Inhibitory Arisugacins L-Q from a Penicillium sp. Isolate Obtained through a Citizen Science Initiative and Their Activities in a Phenotype-Based Zebrafish Assay” (J Nat Prod, 2019).

Experiment [1] concerns the target Acetylcholinesterase (Electrophorus electricus) (UniProt O42275). Nature of the experiment: Inhibition of electric eel AChE at 50 uM incubated for 15 mins by Ellman's method relative to control. The method in brief:
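Colorimetric kit assay with Electrophorus electricus AChE. Compound is incubated with enzyme for 15 min. Assay buffer containing AChE substrate and DTNB is then added, and absorbance is read at 0 and 15 min. Single-point screen at 50 μM; IC50 also determined.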

The species entered for experiment [2] is Danio rerio. In words: Induction of paralysis in AB/TU zebra fish at 100 uM treated at 7 hpf and measured after 72 hrs. It is filed as functional, organism-based. In a few lines: (§1)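 Embryos exposed from 7 h postfertilization and scored for paralysis at 72 hpf. Value is the lowest concentration giving paralysis; […]. Pure compounds come from 10 mM DMSO stocks, with further dilutions made in DMSO.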

Experiment [3] deals with Cholinesterase (Equus caballus) (UniProt P81908). Nature of the experiment: Inhibition of equine serum BChE at 50 uM using S-butyrylthiocholine iodide as substrate incubated for 15 mins by Ellman's method relative to control. In a few lines: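 Same colorimetric kit with equine serum butyrylcholinesterase and S-butyrylthiocholine iodide substrate plus DTNB. Compound is preincubated with enzyme for 15 min. Absorbance is read at 0 and 15 min after substrate addition. Sample tested at 50 μM.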
A general note: DTNB colorimetry detects thiols as they appear.

The species entered for experiment [4] is Danio rerio. Nature of the experiment: Induction of paralysis in AB/TU zebra fish at 50 uM treated at 7 hpf and measured after 72 hrs. The format is functional, organism-based. In a few lines:
as §1

The next experiment concerns the target Acetylcholinesterase (Electrophorus electricus, UniProt O42275). In words: Inhibition of electric eel AChE incubated for 15 mins by Ellman's method. The method in brief: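 Colorimetric kit assay with Electrophorus electricus AChE. Compound is incubated with enzyme for 15 min. Assay buffer containing AChE substrate and DTNB is then added, and absorbance is read at 0 and 15 min.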

The species entered for experiment [5] is Danio rerio. Nature of the experiment: Induction of paralysis in AB/TU zebra fish at 5 uM treated at 7 hpf and measured after 72 hrs. The format is functional, organism-based. The method in brief: as §1
Experiment [6] is filed under the species Danio rerio. Nature of the experiment: Induction of paralysis in AB/TU zebra fish at 1 uM treated at 7 hpf and measured after 72 hrs. It is filed as functional, organism-based. In a few lines: as §1
Experiment [7] is filed under the species Danio rerio. Nature of the experiment: Induction of paralysis in AB/TU zebra fish at 10 uM treated at 7 hpf and measured after 72 hrs. It is filed as functional, organism-based. In a few lines:
as §1

Calls of active or inactive are those of the source. The rule behind the calls is not given here. Bounds are passed on as bounds.

Sequence of Acetylcholinesterase (Electrophorus electricus) (O42275 24-633 limits assumed): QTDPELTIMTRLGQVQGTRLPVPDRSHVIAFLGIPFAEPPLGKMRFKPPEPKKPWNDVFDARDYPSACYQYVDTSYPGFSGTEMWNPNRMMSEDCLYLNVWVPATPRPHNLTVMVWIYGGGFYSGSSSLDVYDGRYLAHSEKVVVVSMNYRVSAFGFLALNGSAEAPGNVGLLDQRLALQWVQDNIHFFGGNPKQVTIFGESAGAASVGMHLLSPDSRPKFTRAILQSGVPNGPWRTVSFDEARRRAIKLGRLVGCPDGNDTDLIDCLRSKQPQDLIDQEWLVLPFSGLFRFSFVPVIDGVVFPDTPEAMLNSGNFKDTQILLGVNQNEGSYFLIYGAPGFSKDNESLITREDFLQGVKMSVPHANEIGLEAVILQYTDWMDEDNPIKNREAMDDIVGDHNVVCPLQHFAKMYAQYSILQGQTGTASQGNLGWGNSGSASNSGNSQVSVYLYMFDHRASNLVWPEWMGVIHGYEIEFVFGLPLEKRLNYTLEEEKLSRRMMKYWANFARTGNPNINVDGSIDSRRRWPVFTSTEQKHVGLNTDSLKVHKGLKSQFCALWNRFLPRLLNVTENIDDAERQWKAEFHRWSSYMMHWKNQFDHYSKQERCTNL
Sequence of Acetylcholinesterase (O42275 whole entry): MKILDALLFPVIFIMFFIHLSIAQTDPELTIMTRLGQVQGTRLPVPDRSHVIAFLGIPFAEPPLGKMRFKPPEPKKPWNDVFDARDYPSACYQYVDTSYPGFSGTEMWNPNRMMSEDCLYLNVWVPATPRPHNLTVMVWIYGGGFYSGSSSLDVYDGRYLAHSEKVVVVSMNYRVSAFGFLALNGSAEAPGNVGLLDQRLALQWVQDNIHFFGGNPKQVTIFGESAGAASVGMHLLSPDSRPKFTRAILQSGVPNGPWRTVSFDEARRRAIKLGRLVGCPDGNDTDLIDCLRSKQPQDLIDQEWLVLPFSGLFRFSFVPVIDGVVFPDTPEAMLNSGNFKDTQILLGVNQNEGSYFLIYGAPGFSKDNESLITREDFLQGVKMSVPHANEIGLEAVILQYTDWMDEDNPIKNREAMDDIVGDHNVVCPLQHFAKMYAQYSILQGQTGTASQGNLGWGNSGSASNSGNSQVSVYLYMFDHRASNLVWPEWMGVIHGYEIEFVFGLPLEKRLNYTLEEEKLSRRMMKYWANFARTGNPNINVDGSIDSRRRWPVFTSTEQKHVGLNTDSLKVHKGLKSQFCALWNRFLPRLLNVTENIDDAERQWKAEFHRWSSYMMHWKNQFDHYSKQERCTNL
Sequence of Cholinesterase (Equus caballus) (P81908 whole entry): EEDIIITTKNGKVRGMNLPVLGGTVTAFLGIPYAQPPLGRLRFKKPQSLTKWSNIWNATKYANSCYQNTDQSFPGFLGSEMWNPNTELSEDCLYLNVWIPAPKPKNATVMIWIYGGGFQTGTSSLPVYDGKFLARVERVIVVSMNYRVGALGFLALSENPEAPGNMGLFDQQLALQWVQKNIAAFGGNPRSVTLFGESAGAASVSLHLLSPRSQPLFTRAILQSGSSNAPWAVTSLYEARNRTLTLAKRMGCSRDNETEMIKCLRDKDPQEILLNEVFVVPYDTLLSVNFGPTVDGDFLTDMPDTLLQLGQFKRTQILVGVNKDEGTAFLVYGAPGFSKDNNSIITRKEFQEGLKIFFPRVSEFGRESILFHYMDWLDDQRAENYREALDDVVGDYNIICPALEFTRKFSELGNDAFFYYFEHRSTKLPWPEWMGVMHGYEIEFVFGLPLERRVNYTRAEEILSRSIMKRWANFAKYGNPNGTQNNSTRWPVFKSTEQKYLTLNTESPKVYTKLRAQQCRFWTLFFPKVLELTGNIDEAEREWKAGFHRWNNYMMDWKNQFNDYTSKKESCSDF

As usually defined, the inhibition is the drop in the measured response relative to a control, in per cent. On to `COc1ccc(-c2cc3c(c(=O)o2)C[C@]2(O)[C@@]4(C)CC[C@@H](O)C(C)(C)[C@]4(O)CC[C@@]2(C)O3)cc1`, for which the inhibition in experiment [1] was 83.4%; in experiment [3] it was 0%. In the experiment listed under Danio rerio [2], the outcome was inactive.
A word on the IC50: it is the concentration that gives 50% inhibition. Read a low IC50 as inhibition by little substance. Consider `COc1ccc(-c2cc3c(c(=O)o2)C[C@]2(O)[C@@]4(C)CC[C@H](O)C(C)(C)[C@]4(O)CC[C@@]2(C)O3)cc1`, for which the inhibition in experiment [1] came out at 89.4%; in experiment [3], 4.7%. The outcome in the experiment filed under Danio rerio [4] was Active. This compound gave an IC50 against Acetylcholinesterase of 3.9 µM.
In the case of `COc1ccc(-c2cc3c(c(=O)o2)C[C@@H]2[C@@]4(C)CCC(=O)C(C)(C)[C@@H]4CC[C@@]2(C)O3)cc1`, the inhibition in experiment [1] worked out at 26.9%; in experiment [3] it was 11.6%. For the same compound, on Acetylcholinesterase, the IC50 was greater than 100 µM. Moreover, in the experiment listed under Danio rerio [5], the outcome was Active.
Consider `COc1ccc(-c2cc3c(c(=O)o2)C[C@]2(O)[C@@]4(C)C(=O)C[C@@H](O)C(C)(C)[C@]4(O)CC[C@@]2(C)O3)cc1`, for which the results for the inhibition in experiment [1] and in experiment [3] were 98% and 0%, respectively. Further, the result in the experiment listed under Danio rerio [6] was Active. The same compound had a half-maximal inhibitory concentration (IC50) against Acetylcholinesterase of 0.191 µM.
Regarding `COP(=S)(OC)SCn1nnc2ccccc2c1=O`, the inhibition amounted to 12.2% in experiment [1] and 3.3% in experiment [3]. Besides, the outcome in the experiment filed under Danio rerio [6] was Active.
As for `COc1ccc(-c2cc(O)c(C/C=C(\C)CC/C=C(\C)CCC=C(C)C)c(=O)o2)cc1`, the values for the inhibition in experiment [1] and in experiment [3] were 4.3% and 0%, respectively. Also, the result in the experiment listed under Danio rerio [4] was Active. This compound also had an IC50 against Acetylcholinesterase greater than 100 µM.
With `CNC(=O)Oc1ccc2c(c1)[C@]1(C)CCN(C)[C@@H]1N2C`, the inhibition in experiment [1] is 99.8%; in experiment [3], 93.2%. For the same compound, the result in the experiment filed under Danio rerio [2] was Active.
With `COc1ccc(-c2cc3c(c(=O)o2)C[C@]2(O)[C@@]4(C)[C@H](O)CC(=O)C(C)(C)[C@@]4(O)CC[C@@]2(C)O3)cc1`, the inhibition in experiment [1] came to 83.6%; in experiment [3] it was 0%. In the experiment listed under Danio rerio [2], the outcome was inactive. The same compound yielded an IC50 on Acetylcholinesterase of 4.6 µM.
For the compound `COc1ccc(-c2cc3c(c(=O)o2)C[C@H]2[C@@](C)(CC[C@@]4(O)C(C)(C)C(=O)CC[C@]24C)O3)cc1`, the values for the inhibition in experiment [1] and in experiment [3] were 95.1% and 32.6%, respectively. This compound yielded an IC50 against Acetylcholinesterase of 1.4 µM. In the experiment filed under Danio rerio [5], the outcome was Active.
Turning to `CC(C)NP(=O)(NC(C)C)OP(=O)(NC(C)C)NC(C)C` [TETRAISOPROPYL PYROPHOSPHORAMIDE], the inhibition in experiment [1] came to 1.3%; in experiment [3] it was 15.1%. Moreover, the result in the experiment listed under Danio rerio [2] was inactive. Also, on Acetylcholinesterase, the IC50 is greater than 100 µM.
As to `COc1ccc(-c2cc(O)c(C/C=C(\C)CC/C=C(\C)CCC(O)C(C)(C)O)c(=O)o2)cc1` (stereo unspecified), the figures for the inhibition in experiment [1] and in experiment [3] were 34.1% and 4.7%, respectively. For the same compound, in the experiment listed under Danio rerio [7], the outcome was Active. The compound also had an IC50 against Acetylcholinesterase greater than 100 µM.
Take `COc1ccc(-c2cc3c(c(=O)o2)C[C@@H]2[C@@]4(C)CC[C@H](O)C(C)(C)[C@@H]4CC[C@@]2(C)O3)cc1`: the inhibition in experiment [1] was found to be 3%; in experiment [3], 4.7%. The outcome in the experiment filed under Danio rerio [2] was inactive.
Regarding `COc1ccc(-c2cc3c(c(=O)o2)C[C@]2(O)[C@@]4(C)[C@H](O)C[C@@H](O)C(C)(C)[C@]4(O)CC[C@@]2(C)O3)cc1`, the inhibition was 29.2% in experiment [1] and 0% in experiment [3]. Besides, the result in the experiment filed under Danio rerio [2] was inactive. In addition, the concentration for half-maximal inhibition (IC50) against Acetylcholinesterase was greater than 100 µM.
As to `COc1ccc(-c2cc3c(c(=O)o2)C[C@H]2[C@@](C)(CC[C@@]4(O)C(C)(C)[C@@H](O)CC[C@]24C)O3)cc1`, the inhibition came to 75.4% in experiment [1] and 7% in experiment [3]. In the experiment filed under Danio rerio [2], the outcome was inactive.
On to `COc1ccc(-c2cc3c(c(=O)o2)C[C@]2(O)[C@@]4(C)CC[C@@H](OC(C)=O)C(C)(C)[C@]4(O)CC[C@@]2(C)O3)cc1`, for which the inhibition in experiment [1] came to 60.1%; in experiment [3] it was 4.7%. Besides, the outcome in the experiment filed under Danio rerio [7] was Active.
Regarding `COc1ccc(-c2cc3c(c(=O)o2)C[C@H]2[C@@]4(C)C=CC(=O)C(C)(C)[C@@H]4CC[C@@]2(C)O3)cc1`, the values for the inhibition in experiment [1] and in experiment [3] were 40.3% and 0%, respectively. Moreover, 66 µM corresponded to half-maximal inhibition at Acetylcholinesterase (IC50). Further, the outcome in the experiment filed under Danio rerio [5] was Active.
In the case of `COc1ccc(-c2cc3c(c(=O)o2)C[C@]2(O)[C@@]4(C)CCC(=O)C(C)(C)[C@]4(O)CC[C@@]2(C)O3)cc1`, the inhibition in experiment [1] came out at 96.6%; in experiment [3], 9.3%. The result in the experiment listed under Danio rerio [2] was inactive.
